In the library only some 2.2% were active in any assay of this set; here they are far more common.
Statin myotox sup = suppressors of simvastatin-induced myotoxicity in C2C12 myotubes | ATP luminescence, 48 h; scaled: DMSO 0, geranylgeraniol control 100 | rescue of ATP level, % at 7.49 µM | hit rate 0.78% among 330,000 | AID 602340;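 active means mean ATP rescue above about 67%, or every replicate alone reaching that limit, limit read from the data, passing the limit was not always enough; inconclusive means no clear call, values can overlap the other calls; inactive means mean under the limit and some replicate under it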;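 further: myotubes were challenged with 10 µM simvastatin during compound exposure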
DENV2 CPE = DENV2-induced cell death inhibition. DENV2-infected cells, cytopathic effect rescue, plate reader. CPE inhibition, % at 9.99 µM. hit rate 1.7% among 350,000. AID 651640; in the data active means CPE inhibition above about 20%, passing the limit was not always enough; inconclusive means no clear call, values can overlap the other calls; tested in BHK-21 cells;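 further: 0% = median of neutral control wells and 100% = median of positive control wells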
E-sel inducer = E-selectin induction on HUVECs; P16581; HUVEC E-selectin immunofluorescence imaging; normalized: neutral wells 0, TNF-alpha wells 100; activation, % at 7.58 µM; hit rate 0.37% among 260,000;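 active means mean E-selectin-positive cell signal at least 10% of the positive control, reached in at least 60% of replicates, without over 20% cell loss; inconclusive means no rule given, readout overlaps actives, possibly toxicity-flagged; inactive means the rest, including those meeting only one limit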
Target sequence (P16581 whole entry, looked up): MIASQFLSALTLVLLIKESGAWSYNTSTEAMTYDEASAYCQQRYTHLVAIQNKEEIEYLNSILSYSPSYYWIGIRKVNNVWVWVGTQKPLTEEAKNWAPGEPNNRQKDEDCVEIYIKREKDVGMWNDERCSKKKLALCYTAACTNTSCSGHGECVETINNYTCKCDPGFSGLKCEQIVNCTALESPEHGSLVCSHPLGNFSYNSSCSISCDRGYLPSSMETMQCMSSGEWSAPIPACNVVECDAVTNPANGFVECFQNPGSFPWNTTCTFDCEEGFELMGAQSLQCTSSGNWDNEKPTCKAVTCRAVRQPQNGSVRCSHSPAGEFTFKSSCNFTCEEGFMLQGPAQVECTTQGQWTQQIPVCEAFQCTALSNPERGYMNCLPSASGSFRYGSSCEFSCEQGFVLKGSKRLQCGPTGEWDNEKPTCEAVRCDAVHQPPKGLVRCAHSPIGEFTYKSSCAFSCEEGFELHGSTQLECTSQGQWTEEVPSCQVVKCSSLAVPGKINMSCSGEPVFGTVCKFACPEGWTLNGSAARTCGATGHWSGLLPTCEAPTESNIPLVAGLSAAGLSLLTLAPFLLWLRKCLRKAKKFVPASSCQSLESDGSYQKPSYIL
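Test system: HUVEC; input: 3,000 HUVEC/well; measured by: immunofluorescence imaging; read-out: % PE-positive cells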
Starred values were filed as active, the others as inactive; ! = not active in a repeat.

For C[C@@H]1CN([C@H](C)CO)C(=O)Cc2cc(NC(=O)C3CC3)ccc2O[C@H]1CN(C)Cc1ccc(Oc2ccccc2)cc1 the results were Statin myotox sup 32, DENV2 CPE -3 and E-sel inducer 14.
Screening COc1ccc(NC(=O)Nc2cccc3c2O[C@@H](CN(C)C(=O)Nc2ccc(OC)cc2)[C@@H](C)CN([C@@H](C)CO)C3=O)cc1 returned Statin myotox sup 21, DENV2 CPE 2 and E-sel inducer 0.
For CCNc1nc(NCc2ccccc2)nc(SCC(N)=O)n1 the results were Statin myotox sup 13, DENV2 CPE 2 and E-sel inducer 2.
`OC[C@@H]1[C@H](c2ccc(-c3ccc(F)cc3)cc2)[C@@H]2CN(Cc3ccncc3)CCCCN12` gave Statin myotox sup 0, DENV2 CPE 38* and E-sel inducer 0.
Screening CCC(=O)N1CC[C@@H]2[C@H](CO)Nc3ccc(C#Cc4ccc(F)cc4)cc3[C@@H]21 returned Statin myotox sup -12, DENV2 CPE -12 and E-sel inducer 59*.
Screening CCC(=O)Nc1ccc2c(c1)C(=O)N(C)C[C@H](OC)[C@@H](C)CN(C(=O)CC)[C@@H](C)CO2 returned Statin myotox sup -16, DENV2 CPE 63* and E-sel inducer 0.
c1cncc(-c2ccc3[nH]ccc3c2)c1 was read as Statin myotox sup -1, DENV2 CPE -3 and E-sel inducer 0.
`OC[C@H]1[C@H](c2ccc(C#CC3(O)CCCC3)cc2)[C@H]2CN(Cc3ccncc3)CCCCN21` gave DENV2 CPE -15 and E-sel inducer 0.
Cc1ccc(NC(=O)CC2COc3ccccc3O2)cc1 (configuration not stated) was read as Statin myotox sup 113*.
Screening COc1ccc(NC(=O)Nc2ccc3c(c2)C(=O)N([C@@H](C)CO)C[C@@H](C)[C@H](CN(C)C(=O)C2CCCCC2)OCCCC[C@H](C)O3)cc1 returned Statin myotox sup inconclusive, DENV2 CPE -13 and E-sel inducer 0.
`CNC(=O)C[C@@H]1CC[C@H]2[C@H](COc3ccc(NS(=O)(=O)c4cccc(F)c4)cc3C(=O)N2C)O1` gave Statin myotox sup 6, DENV2 CPE -7 and E-sel inducer 0.
C[C@@H]1CN([C@H](C)CO)S(=O)(=O)c2ccc(-c3cccnc3)cc2O[C@H]1CN(C)Cc1ccncc1 was read as Statin myotox sup -31, DENV2 CPE -12 and E-sel inducer -1.
CC(C)NC(=O)Nc1ccc2c(c1)C(=O)N([C@@H](C)CO)C[C@@H](C)[C@@H](CN(C)C(=O)Nc1ccc3c(c1)OCO3)O2 was read as Statin myotox sup 9, DENV2 CPE 7 and E-sel inducer 0.
NC(=O)C1CCN(CC(O)COc2ccc(-c3ccccc3)cc2)CC1 (configuration not stated) was read as Statin myotox sup 6 and DENV2 CPE 50*.
For CNC[C@@H]1Oc2ccc(NC(=O)C3CCCCC3)cc2C(=O)N([C@@H](C)CO)C[C@@H]1C the results were Statin myotox sup 22, DENV2 CPE -6 and E-sel inducer 0.
For CCOc1ncccc1C(=O)OCC(=O)c1ccc[nH]1 the results were Statin myotox sup -2.
CC(C)CCn1nnnc1CN1CCN(C(c2ccccc2)c2ccccc2)CC1 was read as E-sel inducer 1.
For COCCn1c(C)cc(C(=O)CSc2nc3ccccc3c(=O)n2Cc2ccco2)c1C the results were Statin myotox sup -26 and DENV2 CPE 23*.
`COC(=O)[C@@H]1N[C@@H]2c3ccc(C4=CCCCC4)c(=O)n3C[C@@H]2[C@H]1CO` gave Statin myotox sup -16, DENV2 CPE -1 and E-sel inducer 0.
CC(C)C#Cc1cnc2c(c1)C(=O)N([C@H](C)CO)C[C@H](C)[C@@H](CN(C)C(=O)Nc1ccccc1)O2 was read as Statin myotox sup 5, DENV2 CPE -6 and E-sel inducer 0.
`COc1ccc(COCC23N=C4SCCCN4[C@H](c4ccccc4O2)[C@H]3CO[Si](C)(C)C(C)(C)C)cc1` gave DENV2 CPE 20.
Cc1ccc2nc(SCC(=O)Nc3ccc(F)cc3F)[nH]c2c1 was read as Statin myotox sup -4.
`OC(CSc1nnnn1-c1ccccc1)Cn1c2ccccc2c2ccccc21` (configuration not stated) gave DENV2 CPE 21* and E-sel inducer 0.
For COCC(=O)N(C)C[C@H]1[C@H](c2ccccc2)[C@@H](CO)N1C(=O)Cc1ccncc1 the results were Statin myotox sup 5, DENV2 CPE 10 and E-sel inducer 0.
For C[C@H]1CN([C@@H](C)CO)C(=O)c2cc(NC(=O)CCCN(C)C)ccc2O[C@@H]1CN(C)S(=O)(=O)c1cn(C)cn1 the results were DENV2 CPE 38* and E-sel inducer -3.
For Cc1cn([C@H]2C=C[C@@H](CO)O2)c(=O)[nH]c1=O the results were Statin myotox sup 4, DENV2 CPE 29*! and E-sel inducer 2.
`CCCN(C)C[C@@H]1OCCCC[C@@H](C)Oc2ccc(NS(=O)(=O)c3ccc(Cl)cc3)cc2C(=O)N([C@@H](C)CO)C[C@@H]1C` gave Statin myotox sup 2, DENV2 CPE 0 and E-sel inducer 0.
`O=C(CSc1nccn1-c1ncc(C(F)(F)F)cc1Cl)c1ccc(Cl)cc1` gave Statin myotox sup 95*.
For Cc1ccc(S(=O)(=O)Nc2ccc3c(c2)C(=O)N([C@H](C)CO)C[C@@H](C)[C@H](CN(C)C(=O)Nc2ccccc2)OCCCC[C@@H](C)O3)cc1 the results were DENV2 CPE -1 and E-sel inducer 0.
Screening Cc1cccc(CN(C)C[C@@H]2OCc3cn(nn3)CCCC(=O)N([C@H](C)CO)C[C@H]2C)c1 returned Statin myotox sup -11, DENV2 CPE -4 and E-sel inducer 0.
`CC(C)NC(=O)N(C)C[C@H]1Oc2ccc(NS(=O)(=O)c3cccs3)cc2C(=O)N([C@@H](C)CO)C[C@@H]1C` gave E-sel inducer -3.
`O=C(NC1CCCC1)C(c1ccc(F)cc1)N(C(=O)c1csnn1)c1ccccc1F` (configuration not stated) gave Statin myotox sup -5 and DENV2 CPE 0.
`COc1ccc(CN2CC(C(=O)NCCCN3CCOCC3)CC2=O)cc1` (configuration not stated) gave Statin myotox sup 98*.
`O=C(Nc1ccc(C(F)(F)F)cc1)N1[C@@H]2CNC[C@H]1C2c1ccc(-c2ccc(F)cc2)cc1` (some centres not stated) gave DENV2 CPE -3 and E-sel inducer 0.
Screening CCOc1cc(C(=O)N(C)CC(=O)Nc2cccc3ccccc23)ccc1OC returned Statin myotox sup 6 and DENV2 CPE 42*.
CN1C(=O)c2cc(NC(=O)c3ccc(C(F)(F)F)cc3)ccc2OC[C@@H]2O[C@@H](CC(=O)NC3Cc4ccccc4C3)CC[C@@H]21 was read as Statin myotox sup 28.
`CCc1ccc(CCC(=O)Nc2ccc(OC)cc2)o1` gave Statin myotox sup 3.

Bioassay records as filed in PubChem.
